In ChEMBL document CHEMBL4402600, “Discovery of a Dual Tubulin Polymerization and Cell Division Cycle 20 Homologue Inhibitor via Structural Modification on Apcin” (J Med Chem, 2020):
The source made the active and inactive calls. The calls are words filed in the database; no cut-off is given here.

Legend:
[1] = biological target: T1, Cell division cycle protein 20 homolog (Homo sapiens, UniProt Q12834); experiment: Inhibition of CDC20 in human HepG2 cells assessed as increase in Bim protein levels at 30 uM incubated for 48 hrs by Western blot Analysis; assay type: cell-based
T1 sequence (Q12834 whole entry): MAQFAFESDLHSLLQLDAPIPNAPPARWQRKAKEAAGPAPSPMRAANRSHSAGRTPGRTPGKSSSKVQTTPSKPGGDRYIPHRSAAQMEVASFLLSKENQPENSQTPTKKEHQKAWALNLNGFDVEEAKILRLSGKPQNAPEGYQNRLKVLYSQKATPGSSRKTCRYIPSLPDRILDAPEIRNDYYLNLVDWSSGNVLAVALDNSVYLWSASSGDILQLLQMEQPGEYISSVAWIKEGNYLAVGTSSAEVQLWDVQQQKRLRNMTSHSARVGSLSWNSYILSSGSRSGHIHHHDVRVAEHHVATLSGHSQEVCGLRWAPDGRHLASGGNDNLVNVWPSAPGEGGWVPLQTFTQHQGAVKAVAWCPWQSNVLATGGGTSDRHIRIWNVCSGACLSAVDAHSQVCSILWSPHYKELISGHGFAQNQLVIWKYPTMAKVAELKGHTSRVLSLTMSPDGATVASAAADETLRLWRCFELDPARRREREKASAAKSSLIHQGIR
Summary of the method: (§1)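 HepG2 lysates in RIPA buffer with protease/phosphatase inhibitors; 25 μg protein by SDS-PAGE/PVDF, blocked in 5% milk/TBST, primary antibodies overnight at 4°C (Cyclin A2, Cyclin B1, Bim, Aurora A, Skp2), HRP secondary 1 h at room temperature, ECL; bands quantified by densitometry.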

Caov-3 cell line = experiment: Cytotoxicity in human Caov3 cells assessed as reduction in cell viability incubated for 48 hrs by MTT assay; assay type: functional, cell-based; conditions: Caov-3, 48 h
Summary of the method: (§2)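 Cells grown at 37°C, 5% CO₂ (HepG2, OVCAR-3, Caov-3 in DMEM + 10% FBS; A549, HeLa, A375, MCF-7 in RPMI 1640 + 10% FBS). Seeded at 4-5×10³/well in triplicate, adhered overnight, exposed to 0.03–300 μM (DMSO <0.1%) for 48 h. MTT added for 4 h, formazan dissolved in DMSO, absorbance read. IC50 from dose–response curves, mean ± SD of at least three independent experiments.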

[2] = biological target: T1, Cell division cycle protein 20 homolog; experiment: Inhibition of CDC20 in human HepG2 cells assessed as increase in stability of Bim protein at 30 uM measured after 1 to 12 hrs by Western blot Analysis
HepG2 [3] = experiment: Induction of apoptosis in human HepG2 cells assessed as viable cells level at 100 uM incubated for 24 hrs by Annexin V-FITC/PI staining based flow cytometry (reference value: 89.38%); assay type: functional
HepG2 [4] = experiment: Induction of apoptosis in human HepG2 cells assessed as late apoptotic cells level at 100 uM incubated for 24 hrs by Annexin V-FITC/PI staining based flow cytometry (reference value: 5.12%); assay type: functional
[5] = biological target: Fizzy-related protein homolog (Homo sapiens) (UniProt Q9UM11); experiment: Inhibition of CDH1 in human HepG2 cells assessed as effect on Skp2 protein expression at 30 uM incubated for 48 hrs by Western blot Analysis; assay type: cell-based; summary of the method: as §1
Fizzy-related protein homolog (Homo sapiens), sequence (Q9UM11 whole entry): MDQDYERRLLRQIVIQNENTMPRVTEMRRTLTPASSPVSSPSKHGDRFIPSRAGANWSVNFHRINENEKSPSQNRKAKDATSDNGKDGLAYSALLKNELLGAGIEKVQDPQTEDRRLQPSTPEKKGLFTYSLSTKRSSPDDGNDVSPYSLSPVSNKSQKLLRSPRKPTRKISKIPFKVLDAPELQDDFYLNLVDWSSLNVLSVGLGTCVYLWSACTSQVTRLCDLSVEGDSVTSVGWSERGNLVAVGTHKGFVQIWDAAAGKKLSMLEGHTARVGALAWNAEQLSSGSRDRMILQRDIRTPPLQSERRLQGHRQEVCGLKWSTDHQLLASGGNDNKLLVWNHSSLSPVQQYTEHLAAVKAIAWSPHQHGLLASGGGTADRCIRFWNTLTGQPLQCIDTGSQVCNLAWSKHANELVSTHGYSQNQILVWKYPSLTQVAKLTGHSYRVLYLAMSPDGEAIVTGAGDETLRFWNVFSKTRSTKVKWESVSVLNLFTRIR

HepG2 [6] = experiment: Induction of apoptosis in human HepG2 cells assessed as necrotic cells level at 100 uM incubated for 24 hrs by Annexin V-FITC/PI staining based flow cytometry (reference value: 1.48%); assay type: functional
HepG2 [7] = experiment: Inhibition of mitotic exit in human HepG2 cells assessed as increase in nuclear phosphohistone H3 levels at 30 uM incubated for 48 hrs by immunofluorescence assay relative to control; assay type: functional; parameters: scale not given: the % may be the effect or the level left
Summary of the method: (§3)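 HepG2 seeded at 4×10³/well, overnight adhesion, treated 48 h. Fixed 15 min in 4% formaldehyde, permeabilized with Triton X-100, BSA-blocked, anti-phospho-histone H3 (Ser10) at 4°C overnight, fluorescent anti-rabbit secondary, DAPI counterstain. Fluorescence read relative to DMSO control; PHH3-positive cells counted in random fields as % of total. At least two experiments.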

HepG2 [8] = experiment: Induction of apoptosis in human HepG2 cells assessed as increase in cleaved PARP level at 3 to 30 uM incubated for 48 hrs by Western blot analysis; assay type: functional, cell-based
Summary of the method: (§4)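 HepG2 cells treated 48 h. Lysates in RIPA buffer with protease/phosphatase inhibitors; 25 μg protein run on SDS-PAGE, transferred to PVDF, blocked in 5% milk/TBST, primary antibodies overnight at 4°C (caspase-3, cleaved caspase-3, cleaved PARP), HRP secondary 1 h at room temperature, ECL detection; densitometry quantified.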

[9] = biological target: T1, Cell division cycle protein 20 homolog; experiment: Inhibition of CDC20 in human HepG2 cells assessed as increase in stability of cyclin B1 protein at 30 uM measured after 2 to 8 hrs by Western blot Analysis; assay type: cell-based
Summary of the method: (§5)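 Time course in HepG2: cyclin B1, Aurora A, Bim and cleaved PARP examined by Western blot at 1, 2, 4, 8 and 12 h after adding 30 μM compound; lysis in RIPA with inhibitors, 25 μg protein per lane, ECL detection.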

HepG2 [10] = experiment: Cytotoxicity in human HepG2 cells assessed as reduction in cell viability incubated for 48 hrs by MTT assay; assay type: functional, cell-based; conditions: HepG2, 48 h; summary of the method: as §2
HepG2 [11] = experiment: Induction of apoptosis in human HepG2 cells assessed as early apoptotic cells level at 100 uM incubated for 24 hrs by Annexin V-FITC/PI staining based flow cytometry (reference value: 4.02%); assay type: functional
A-375 = experiment: Cytotoxicity in human A375 cells assessed as reduction in cell viability incubated for 48 hrs by MTT assay; assay type: functional, cell-based; conditions: A-375, 48 h; summary of the method: as §2
[12] = biological target: T1, Cell division cycle protein 20 homolog; experiment: Inhibition of CDC20 in human HepG2 cells assessed as decrease in cyclin B degradation at 30 uM incubated for 48 hrs by Western blot Analysis; assay type: cell-based; summary of the method: as §1
[13] = biological target: T1, Cell division cycle protein 20 homolog; experiment: Inhibition of CDC20 in human HepG2 cells assessed as increase in stability of Bim protein at 30 uM measured after 2 to 8 hrs by Western blot Analysis; assay type: cell-based; summary of the method: as §5
HepG2 [14] = experiment: Inhibition of mitotic exit in human HepG2 cells assessed as increase in nuclear phosphohistone H3 levels incubated for 48 hrs by immunofluorescence assay; assay type: functional, cell-based; summary of the method: as §3
HepG2 [15] = experiment: Inhibition of mitotic exit in human HepG2 cells assessed as increase in nuclear phosphohistone H3 levels at 3 to 30 uM incubated for 48 hrs by Western blot analysis relative to control; assay type: functional, cell-based
HepG2 [16] = experiment: Induction of apoptosis in human HepG2 cells assessed as increase in cleaved caspase-3 level at 3 to 30 uM incubated for 48 hrs by Western blot analysis; assay type: functional, cell-based; summary of the method: as §4
[17] = biological target: T1, Cell division cycle protein 20 homolog; experiment: Binding affinity to CDC20 (unknown origin) by SPR analysis
Summary of the method: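 Recombinant human Cdc20 (>95% pure) coupled by EDC/NHS to an acid-coupling chip; PBS pH 7.4 running buffer. Compounds injected as a gradient dilution series starting at 200 μM, 120-140 s association, 160 s dissociation. Steady-state values plotted against concentration; K_D from a one-to-one / single-site model.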

MCF7 = experiment: Cytotoxicity in human MCF7 cells assessed as reduction in cell viability incubated for 48 hrs by MTT assay; assay type: functional, cell-based; conditions: MCF7, 48 h; summary of the method: as §2
[18] = biological target: Fizzy-related protein homolog (Homo sapiens) (UniProt Q9UM11); experiment: Inhibition of CDH1 in human HepG2 cells assessed as effect on Aurora A protein expression at 30 uM incubated for 48 hrs by Western blot Analysis; assay type: cell-based; summary of the method: as §1
[19] = biological target: T1, Cell division cycle protein 20 homolog; experiment: Inhibition of CDC20 in human HepG2 cells assessed as increase in Aurora A protein degradation at 30 uM measured after 1 to 12 hrs by Western blot analysis; assay type: cell-based; summary of the method: as §5
HeLa = experiment: Cytotoxicity in human HeLa cells assessed as reduction in cell viability incubated for 48 hrs by MTT assay; assay type: functional, cell-based; summary of the method: as §2
A549 = experiment: Cytotoxicity in human A549 cells assessed as reduction in cell viability incubated for 48 hrs by MTT assay; assay type: functional, cell-based; conditions: A549, 48 h; summary of the method: as §2
HepG2 [20] = experiment: Inhibition of mitotic exit in human HepG2 cells assessed as increase in nuclear phosphohistone H3 levels at 100 uM incubated for 48 hrs by immunofluorescence assay relative to control; assay type: functional; parameters: scale not given: the % may be the effect or the level left; summary of the method: as §3
HepG2 [21] = experiment: Induction of apoptosis in human HepG2 cells assessed as viable cells level at 0.3 uM incubated for 24 hrs by Annexin V-FITC/PI staining based flow cytometry (reference value: 89.38%); assay type: functional
Tubulin (Sus scrofa) = Tubulin (Sus scrofa) (UniProt P02554+P02550); experiment: Inhibition of porcine brain tubulin polymerization assessed as reduction in rate and extent of tubulin assembly measured at 37 degC every 30 secs for 60 mins by fluorescence based assay
Tubulin (Sus scrofa), sequence (P02550 whole entry, looked up): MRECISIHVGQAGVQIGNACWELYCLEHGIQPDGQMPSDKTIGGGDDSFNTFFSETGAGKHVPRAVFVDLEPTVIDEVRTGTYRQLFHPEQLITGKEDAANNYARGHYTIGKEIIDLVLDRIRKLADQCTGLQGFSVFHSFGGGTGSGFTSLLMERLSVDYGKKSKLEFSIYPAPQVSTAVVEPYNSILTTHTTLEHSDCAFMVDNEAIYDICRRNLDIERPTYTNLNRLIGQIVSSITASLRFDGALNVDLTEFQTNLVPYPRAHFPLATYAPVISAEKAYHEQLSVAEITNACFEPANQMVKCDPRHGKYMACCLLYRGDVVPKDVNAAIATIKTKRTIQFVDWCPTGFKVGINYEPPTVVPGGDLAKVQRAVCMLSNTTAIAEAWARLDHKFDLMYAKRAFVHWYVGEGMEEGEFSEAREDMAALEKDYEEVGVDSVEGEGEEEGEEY
Tubulin (Sus scrofa), sequence (P02554 whole entry, looked up): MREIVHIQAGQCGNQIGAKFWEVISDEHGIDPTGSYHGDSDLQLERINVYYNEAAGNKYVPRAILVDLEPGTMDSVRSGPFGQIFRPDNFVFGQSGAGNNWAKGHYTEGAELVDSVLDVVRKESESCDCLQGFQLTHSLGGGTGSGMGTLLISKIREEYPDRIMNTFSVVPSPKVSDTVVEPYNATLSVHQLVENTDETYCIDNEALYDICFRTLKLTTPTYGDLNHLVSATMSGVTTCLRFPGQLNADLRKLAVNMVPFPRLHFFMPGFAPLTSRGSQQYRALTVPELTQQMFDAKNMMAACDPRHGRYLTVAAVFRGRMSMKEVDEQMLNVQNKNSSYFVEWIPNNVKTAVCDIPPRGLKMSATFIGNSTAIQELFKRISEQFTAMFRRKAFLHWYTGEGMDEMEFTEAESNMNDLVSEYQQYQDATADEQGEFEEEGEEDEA

HepG2 [22] = experiment: Induction of apoptosis in human HepG2 cells assessed as increase in cleaved caspase-3 level at 0.03 to 0.3 uM incubated for 48 hrs by Western blot analysis; assay type: functional, cell-based; summary of the method: as §4
HepG2 [23] = experiment: Inhibition of cell invasion in human HepG2 cells assessed as retardation of cell penetration through matrigel-coated membranes at 0.3 uM incubated for 48 hrs; assay type: functional, cell-based
Summary of the method: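 HepG2 cells treated with compound or DMSO seeded in upper Transwell chamber in serum-free medium with Matrigel; complete medium in lower chamber. After 48 h at 37°C, 5% CO₂, invaded cells crystal-violet stained and photographed.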

HepG2 [24] = experiment: Induction of apoptosis in human HepG2 cells assessed as early apoptotic cells level at 0.3 uM incubated for 24 hrs by Annexin V-FITC/PI staining based flow cytometry (reference value: 4.02%); assay type: functional
Tubulin (Homo sapiens) [25] = biological target: T2, Tubulin (Homo sapiens) (UniProt P68371+Q9H4B7+P0DPH7+P68366+Q13509+Q71U36+P04350+Q3ZCM7+P07437+P68363+Q9BQE3+Q6PEY2+Q13885+Q9BVA1+Q9BUF5); experiment: Inhibition of tubulin polymerization in human HepG2 cells assessed as disruption of microtubule organization in cytosol at 0.3 uM incubated for 48 hrs by immunofluorescent staining; assay type: cell-based
Summary of the method: (§6)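 HepG2 treated 48 h (vehicle 0.1% DMSO; 0.3 μM paclitaxel reference). Fixed in formaldehyde, permeabilized with Triton X-100, BSA-blocked, anti-α-tubulin overnight at 4°C, fluorescent secondary, DAPI counterstain; imaged for microtubule network and chromosome morphology.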

HepG2 [26] = experiment: Induction of apoptosis in human HepG2 cells assessed as increase in cleaved PARP level at 0.03 to 0.3 uM incubated for 48 hrs by Western blot analysis; assay type: functional, cell-based; summary of the method: as §4
HepG2 [27] = experiment: Inhibition of mitotic exit in human HepG2 cells assessed as increase in nuclear phosphohistone H3 levels at 0.03 to 0.3 uM incubated for 48 hrs by Western blot analysis relative to control; assay type: functional, cell-based
OVCAR-3 = experiment: Cytotoxicity in human OVCAR3 cells assessed as reduction in cell viability incubated for 48 hrs by MTT assay; assay type: functional, cell-based; conditions: OVCAR-3, 48 h; summary of the method: as §2
HepG2 [28] = experiment: Inhibition of cell migration in human HepG2 cells incubated for 48 hrs by wound healing assay; assay type: functional, cell-based
Summary of the method: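 HepG2 seeded at 15×10⁴/well in triplicate overnight. Confluent monolayers scratched with a pipette tip, PBS-washed, medium with 0.3 μM compound added. Wounds photographed at 0, 24, 48, 72 h; wound area measured by image analysis. At least two separate experiments.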

HepG2 [29] = experiment: Induction of apoptosis in human HepG2 cells assessed as late apoptotic cells level at 0.3 uM incubated for 24 hrs by Annexin V-FITC/PI staining based flow cytometry (reference value: 5.12%); assay type: functional
HepG2 [30] = experiment: Induction of apoptosis in human HepG2 cells assessed as necrotic cells level at 0.3 uM incubated for 24 hrs by Annexin V-FITC/PI staining based flow cytometry (reference value: 1.48%); assay type: functional
Tubulin (Homo sapiens) [31] = biological target: T2, Tubulin (Homo sapiens); experiment: Inhibition of tubulin polymerization in human HepG2 cells assessed as condensed chromosome formation at 0.3 uM incubated for 48 hrs by immunofluorescent staining; assay type: cell-based; summary of the method: as §6

Cc1ncc([N+](=O)[O-])n1CCOC(=O)NC(Nc1c(Cl)nc(N)nc1Cl)C(Cl)(Cl)Cl (stereo unspecified)
inhibition [1]: Active | IC50 (Caov-3 cell line): 110 µM | inhibition [2]: inactive | Activity (HepG2 [3]): 64.34% | Activity (HepG2 [4]): 9.31% | inhibition [5]: inactive | Activity (HepG2 [6]): 1.08% | Activity (HepG2 [7]): 6.9% | Activity (HepG2 [8]): Active | inhibition [9]: Active | IC50 (HepG2 [10]): 25.6 µM | Activity (HepG2 [11]): 25.27% | IC50 (A-375): 34.2 µM | inhibition [12]: Active | inhibition [13]: Active | Activity (HepG2 [14]): Dose-dependent effect | Activity (HepG2 [15]): Active | Activity (HepG2 [16]): Active | Kd [17]: 49 µM | IC50 (MCF7): 160 µM | inhibition [18]: inactive | inhibition [19]: Active | IC50 (HeLa): 63.2 µM | IC50 (A549): 56.5 µM

Nc1nc(F)nc2c1ncn2C(NC(=O)OCCN1CCOCC1)C(Cl)(Cl)Cl (stereo unspecified)
Activity (HepG2 [20]): 10% | IC50 (Caov-3 cell line): 1.5 µM | Activity (HepG2 [21]): 57.7% | inhibition (Tubulin (Sus scrofa)): Dose-dependent effect | Activity (HepG2 [22]): Active | inhibition (HepG2 [23]): Active | Activity (HepG2 [24]): 37.35% | inhibition (Tubulin (Homo sapiens) [25]): Active | Activity (HepG2 [26]): Active | Activity (HepG2 [27]): Active | IC50 (HepG2 [10]): 0.6 µM | IC50 (OVCAR-3): 1.7 µM | IC50 (A-375): 0.7 µM | inhibition (HepG2 [28]): Dose-dependent effect | Activity (HepG2 [29]): 4.71% | Activity (HepG2 [30]): 0.24% | Activity (HepG2 [14]): Dose-dependent effect | inhibition (Tubulin (Homo sapiens) [31]): Active | Kd [17]: 119 µM | IC50 (MCF7): 0.2 µM | IC50 (HeLa): 0.3 µM | IC50 (A549): 1.5 µM
